High-throughput results as filed in PubChem BioAssay.
Shown are actives, neighbours in structure and some others; about 3.7% of the full set was active somewhere.
Dynein cargo inh = blocks dynein driven cargo transport along microtubules; 3617.4 mouse cells, GR-EGFP nuclear translocation imaging; test concentration mostly 20 µM; stimulated with dexamethasone, 1 µM; active compounds read low; z-score, hits read low; actives 0.47% (n = 220,000); AID 1381;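 active = plate z-score of nuclear minus cytoplasmic receptor signal below a set negative limit, without overly bright fluorescence or cell loss, cut at about -3.5 in these data, passing the limit was not always enough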;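 also: z-score of nuclear minus cytoplasmic ring GR-EGFP intensity difference per well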
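Buffer or medium: tetracycline-free induction medium containing charcoal-stripped FBS / Reagent: dexamethasone agonist, 1.0 µM final, for 30 min / Technique: automated 10x imaging of fixed Hoechst-stained cells / Times: induction 48 h, compound 1 h, agonist 30 min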
B2AR ag = activates human beta-2 adrenergic receptor causing internalization. Am2.2-beta2AR cells, FAP receptor internalization, flow cytometry. response, % (concentration not given with the values). actives 0.43% (n = 340,000). AID 504454;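 active = response above a set limit, near 3 SD of response in nonfluorescent compounds, cut at about 42% in these data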
Mdm2-MdmX inh = disrupts the human Mdm2-MdmX interaction; SaOS-2 split-luciferase Mdm2/MdmX complementation, luminescence; inhibition, % at 8 µM; actives 3% (n = 330,000); AID 485346; O15151+Q00987;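 active = inhibition of at least 50% at 8 µM in the primary screen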
Target sequence (O15151 whole entry, looked up): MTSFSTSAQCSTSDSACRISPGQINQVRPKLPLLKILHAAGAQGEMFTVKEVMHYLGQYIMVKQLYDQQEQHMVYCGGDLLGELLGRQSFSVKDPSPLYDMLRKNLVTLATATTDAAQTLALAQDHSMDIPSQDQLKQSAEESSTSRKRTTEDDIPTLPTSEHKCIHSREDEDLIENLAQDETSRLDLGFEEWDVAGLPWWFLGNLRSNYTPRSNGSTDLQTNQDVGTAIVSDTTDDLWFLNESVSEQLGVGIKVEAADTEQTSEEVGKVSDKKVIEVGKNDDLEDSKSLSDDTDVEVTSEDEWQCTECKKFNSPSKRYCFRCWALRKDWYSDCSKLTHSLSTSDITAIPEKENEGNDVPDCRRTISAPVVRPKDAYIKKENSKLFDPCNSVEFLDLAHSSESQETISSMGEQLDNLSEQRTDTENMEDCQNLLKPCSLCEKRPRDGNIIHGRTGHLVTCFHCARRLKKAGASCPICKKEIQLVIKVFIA
Target sequence (Q00987 whole entry, looked up): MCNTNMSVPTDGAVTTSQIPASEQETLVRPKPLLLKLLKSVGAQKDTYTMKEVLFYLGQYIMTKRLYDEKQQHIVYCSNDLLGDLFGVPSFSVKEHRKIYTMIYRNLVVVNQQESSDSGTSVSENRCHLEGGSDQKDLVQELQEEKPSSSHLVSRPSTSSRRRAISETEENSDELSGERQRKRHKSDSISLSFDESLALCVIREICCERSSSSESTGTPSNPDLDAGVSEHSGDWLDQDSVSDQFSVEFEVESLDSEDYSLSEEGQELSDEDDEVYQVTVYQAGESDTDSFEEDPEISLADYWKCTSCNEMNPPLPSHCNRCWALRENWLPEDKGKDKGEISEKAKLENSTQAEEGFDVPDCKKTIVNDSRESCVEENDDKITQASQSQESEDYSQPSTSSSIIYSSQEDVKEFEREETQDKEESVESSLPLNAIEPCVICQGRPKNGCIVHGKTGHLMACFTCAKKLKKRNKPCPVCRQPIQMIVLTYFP
XBP1 UPR activ = activators of adaptive arm of unfolded protein response (XBP1) | actives 0.33% (n = 330,000) | activation, % at 20 µM | AID 463104 | CHO-XBP1 luciferase reporter, IRE1-XBP1 UPR activation, luminescence; percent of tunicamycin response, DMSO as zero;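 active = versus positive control, 20 µM dose yields 30% or more activation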;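 also: 100% = tunicamycin at 10 µg/mL and 0% = DMSO only wells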
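Assay system: CHO-XBP1 luciferase reporter cells; Schedule: 6 h treatment, 37 °C; Detection: glow luminescence from Steady-Glo reagent; Benchmarks: high control tunicamycin 10 µg/mL final, low control DMSO vehicle only.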
MDM2 E3 inh = inhibitors of human Mdm2 E3 ubiquitin ligase; Q00987; cell-based MDM2 ubiquitination luciferase reporter, 2 h; 0 = plate control, 100 = twice control, blank-subtracted; signal enhancement, % at 5 µM; actives 0.11% (n = 210,000); AID 1230;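 active = signal enhancement of 30% or more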;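 also: luminescence tracks abundance of the self-degrading MDM2-luciferase fusion protein; higher signal means inhibition of MDM2 E3 ligase activity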
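Material: Stable MDM2–luciferase fusion reporter cells | Amount: 2000 cells seeded into each well | Dosing: One concentration, 5 µM, with 0.2% DMSO | Incubation: 4 h cell settling then 2 h compound exposure, 37 °C | Measured by: Luciferase luminescence | Read-out basis: % enhancement relative to plate controls after blank subtraction | Benchmarks: Control and blank well means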
UPR CHOP act = activators of apoptotic arm of unfolded protein response (CHOP) | CHO-CHOP luciferase reporter, UPR activation, luminescence; percent of tunicamycin response over DMSO baseline | activation, % at 10 µM | actives 0.34% (n = 330,000) | AID 449763;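 active = at 10 µM dose, activation of 40% or more, normalized to positive control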;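 also: 100% = tunicamycin at 10 µg/mL and 0% = DMSO alone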
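Test system: CHO-CHOP cells, stable luciferase reporter of PERK-eIF2a-CHOP signalling | Quantity: 500 CHO-CHOP cells per well | Buffer or medium: F12 plus 10% serum | Compound dosing: 10 µM single point, 0.5% DMSO | Schedule: 6 h compound treatment, 37 °C | Signal: Luciferase luminescence | Control set: Tunicamycin high control, DMSO low control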
Mdm2 MdmX conf = human Mdm2/MdmX binding inhibition, confirmed | shares compounds with Mdm2-MdmX inh | luminescent assay | inhibition, % at 8 µM | actives 55% (n = 10,000) | AID 489028; in the data active = inhibition above about 40%
FLuc counter = full-length luciferase inhibition in Mdm2/MdmX counter-screen | actives 77% (n = 6,200) | shares compounds with Mdm2-MdmX inh | AID 504607 | inhibition, % at 8 µM | SaOS-2 full-length luciferase counterscreen, luminescence;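 active = mean inhibition at 8 µM reaching about 37%, which flags the compound as non-specific, limit read from the data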;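 also: p53-null SaOS-2 cells with luciferase driven by a doxycycline-inducible promoter; compound on cells about two nights before reading with doxycycline added after day one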
Active calls of the source: *; i = inactive; . = no result shown.

SMILES	Dynein cargo inh	B2AR ag	Mdm2-MdmX inh	XBP1 UPR activ	MDM2 E3 inh	UPR CHOP act	Mdm2 MdmX conf	FLuc counter
C=C(C)CNC(=O)C1CCC(=O)N(CCCc2ccccc2)C1 (centres undefined)	.	1	.	.	.	.	.	.
O=C(O)CN1C(=O)/C(=C/c2ccccc2Cl)Oc2ccccc21	.	2	-9	6	.	-2	.	.
CCCC(=O)NC(c1ccco1)c1cc(Cl)c2cccnc2c1O (centres undefined)	1.7	0	65*	0	18	-2	46*	23
CN(C(=O)C=Cc1ccccc1)c1ccccc1	.	-7	.	.	.	.	.	.
CN(C)/C=C/C(=O)c1ccc2noc(-c3cccc(F)c3)c2c1	.	3	53*	0	.	0	26	.
CCCCCn1c(=O)[nH]c2cc(C(=O)NC3CCN(Cc4ccccc4)CC3)ccc2c1=O	.	-8	92*	-2	.	-1	29	.
COc1cc(OC)cc(C(=O)Nc2ccc(N3CCN(C(=O)c4cccs4)CC3)cc2)c1	.	3	63*	-1	.	0	70*	69*
O=C(NCCCN1CCOCC1)c1ccc(-n2nc(C(F)(F)F)cc2-c2cccs2)cc1	0.61	-8	77*	1	-24	-1	25	.
Cc1cc(/C=c2/sc3nc4ccccc4n3c2=O)c(C)n1-c1ccccn1	-0.9	2	69*	-6	-74	-9	94*	14
CCc1ccc(NC(=S)NC2CCN(Cc3ccccc3)CC2)cc1	-0.34	0	24	0	6	-2	.	.
Cc1nnc(Sc2cc(NCCO)c([N+](=O)[O-])c3nonc23)s1	-2.5	-13	.	.	-2	.	.	.
COc1cc(/C=C2\SC(=Nc3ccccc3)N(CCc3c[nH]c4ccccc34)C2=O)ccc1OC(C)C(=O)O (centres undefined)	0.52	19	21	-1	-11	-2	.	.
COc1ccc(CN=CC2=C(O)CNC2=O)cc1	-0.23	-4	21	-2	-6	-3	.	.
Cc1nc(NC(=O)c2cccnc2Cl)sc1C	.	13	-39	2	.	2	.	.
O=C(NC1CCN(Cc2ccc(Cl)cc2)CC1)c1cn(-c2ccccc2)nc1-c1cccnc1	.	8	53*	-1	.	2	32	.
CCCOc1ccc2c(c1)C(=NN=C(N)N)c1cc(OCCC)ccc1-2	.	8	96*	20	.	10	34	.
CCOC(=O)N1C(=O)[C@](c2ccc(Cl)cc2)(C(C)C)N1C(=O)OCC	.	10	80*	1	.	11	44*	49*
Cc1ccc2sc(N(CCCN(C)C)C(=O)c3ccc(S(=O)(=O)N4CCOCC4)cc3)nc2c1C	.	4	30	0	.	1	.	.
COc1ccc(/C(N)=N/OC(=O)CC2CCCCC2)cc1OC	.	9	67*	-7	.	3	15	.
CC(=O)NC12CC3CC(C1)CC(C(=O)N1CCN(S(=O)(=O)c4ccccc4C#N)CC1)(C3)C2	.	3	.	.	.	.	.	.
CC1(CCc2ccccc2)NC(=O)N(CC(=O)Nc2ccc(OC(F)F)cc2)C1=O (centres undefined)	.	-3	18	0	.	2	.	.
CCc1nnc(NC(=O)CSc2nc(-c3ccccc3)nc3ccccc23)s1	0.081	-11	78*	9	-7	1	50*	90*
CCOC(=S)SCC(=O)Nc1nccs1	-1.7	7	19	-3	-2	-2	.	.
COc1ccc(NC2CCCN(C(=O)c3ccccc3C(F)(F)F)C2)cc1 (centres undefined)	.	2	-1	-3	.	2	.	.
CC(OC(=O)CCCC(=O)Nc1ccc(F)cc1)C(=O)c1ccccc1 (centres undefined)	.	-15	-24	-5	.	0	.	.
SMILES	Dynein cargo inh	B2AR ag	Mdm2-MdmX inh	XBP1 UPR activ	MDM2 E3 inh	UPR CHOP act	Mdm2 MdmX conf	FLuc counter
CC(C)c1ccc(/C=C2\SC(=O)N(CC(=O)NC3C=CS(=O)(=O)C3)C2=O)cc1 (centres undefined)	.	-1	77*	-2	.	6	40*	40*
COc1ccc(-c2cn[nH]c2-c2ccc(O)cc2O)cc1	.	10	71*	0	.	3	70*	25
COc1ccc(-c2nc(-c3cccc(C)c3)nc(Cl)c2C#N)cc1	-0.83	.	.	.	9	.	.	.
COc1cc(/C=C2\SC(N)=NC2=O)ccc1O	.	1	60*	-7	.	0	52*	57*
COc1ccccc1/C=C/C(=O)OCC(=O)Nc1ccc(Cl)cn1	-1	1	55*	-2	-8	0	51*	60*
Cc1c(C(=O)NC2CCN(Cc3ccccc3)C2)oc2c(Cl)cccc12 (centres undefined)	.	1	23	-3	.	-1	.	.
Cc1c(CN(C)C)c2c(n1C)C(=O)c1ccc(Br)cc1-2	-0.43	0	16	0	-11	-1	.	.
CC1(C2CC2)NC(=O)N(CC(=O)Nc2ccc(C(F)(F)F)cc2)C1=O (centres undefined)	.	5	19	-2	.	0	.	.
COc1ccc2c(C)cc(=O)oc2c1	.	-5	.	.	.	.	.	.
Cc1cc(-c2ccc(C)c(S(=O)(=O)NCc3ccc(Br)cc3)c2)on1	.	-8	64*	-4	.	1	52*	42*
CCc1ccc(Nc2n[n+](-c3ccccc3)c(-c3ccc(N(CC)CC)cc3)s2)cc1	.	i	87*	13	.	30	53*	44*
Cc1oc(-c2ccccc2)nc1C(=O)O	-0.077	5	77*	-2	4	-1	-20	.
COC(=O)CSC1=C(C#N)C(c2ccc(C)o2)CC(=O)N1 (centres undefined)	0.2	3	58*	-3	-9	2	47*	73*
Nc1nc(N)nc(-c2cc(O)ccc2O)n1	.	2	88*	-1	.	1	95*	55*
CC(Oc1ccc2c(-c3ccccc3)cc(=O)oc2c1)C(=O)NCCCn1ccnc1 (centres undefined)	.	-15	12	0	.	-3	.	.
COc1ccc(NC(=O)c2oc3ccc(S(=O)(=O)N4CCC5(CC4)OCCO5)cc3c2C)cc1	1	27	71*	-6	0	3	35	.
